The target of assay [1] is Sodium-dependent serotonin transporter (Homo sapiens, UniProt P31645). As to the kind of experiment: Displacement of [3H]Citalopram from human SERT. The method in brief: (§1)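 Competitive radioligand binding at human transporters. The tritiated standard ligand matched each transporter: WIN-35,428 for DAT, citalopram for SERT, and nisoxetine for NET.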
Assay [2] has as its target Sodium-dependent dopamine transporter (Homo sapiens, UniProt Q01959). The assay is described as follows: Displacement of [3H]WIN-35428 from human DAT. (In general: Displacement assays read how much labelled ligand stays bound in the presence of the test substance.)
Assay [3] deals with Monoamine transporters; Norepinephrine & dopamine (Homo sapiens) (UniProt Q01959+P23975). As to the kind of experiment: Selectivity for human DAT over human NET. The format is protein assay.
In assay [4] the target is Monoamine transporters; serotonin & dopamine (Homo sapiens) (UniProt P31645+Q01959). The assay is described as follows: Selectivity for human DAT over human SERT. The assay is classed as protein assay.
The target in assay [5] is Sodium-dependent noradrenaline transporter (Homo sapiens, UniProt P23975). The assay is described as follows: Displacement of [3H]nisoxetine from human NET. A digest of the protocol:
as §1

The target of assay [6] is Serotonin and norepinephrine transporters (SERT/NET) (Homo sapiens) (UniProt P31645+P23975). The assay is described as follows: Selectivity for human SERT over human NET. The format is protein assay.

pIC50: −log10 of the molar value.

Broadly, the pIC50 is the IC50 on a negative log10 scale, so that one unit is a factor of ten. A low value points to a large IC50.

Serotonin and norepinephrine transporters (SERT/NET) (Homo sapiens), sequence (P23975 whole entry, looked up): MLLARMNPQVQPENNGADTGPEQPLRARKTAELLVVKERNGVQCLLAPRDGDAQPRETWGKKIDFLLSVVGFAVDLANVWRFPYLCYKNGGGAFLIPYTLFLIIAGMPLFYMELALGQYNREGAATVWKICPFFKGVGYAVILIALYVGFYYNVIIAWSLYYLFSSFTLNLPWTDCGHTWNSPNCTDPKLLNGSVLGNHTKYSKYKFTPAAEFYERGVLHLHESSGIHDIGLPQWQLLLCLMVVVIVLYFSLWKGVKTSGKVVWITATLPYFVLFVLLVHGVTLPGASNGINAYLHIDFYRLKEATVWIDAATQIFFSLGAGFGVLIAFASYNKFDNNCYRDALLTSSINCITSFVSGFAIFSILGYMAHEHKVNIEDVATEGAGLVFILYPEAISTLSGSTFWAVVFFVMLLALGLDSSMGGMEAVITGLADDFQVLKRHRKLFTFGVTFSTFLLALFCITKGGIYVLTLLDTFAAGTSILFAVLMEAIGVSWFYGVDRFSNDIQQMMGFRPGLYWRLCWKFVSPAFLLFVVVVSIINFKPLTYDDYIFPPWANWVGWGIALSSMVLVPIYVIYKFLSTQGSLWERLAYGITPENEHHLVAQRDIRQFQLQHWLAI
Serotonin and norepinephrine transporters (SERT/NET) (Homo sapiens), sequence (P31645 whole entry, looked up): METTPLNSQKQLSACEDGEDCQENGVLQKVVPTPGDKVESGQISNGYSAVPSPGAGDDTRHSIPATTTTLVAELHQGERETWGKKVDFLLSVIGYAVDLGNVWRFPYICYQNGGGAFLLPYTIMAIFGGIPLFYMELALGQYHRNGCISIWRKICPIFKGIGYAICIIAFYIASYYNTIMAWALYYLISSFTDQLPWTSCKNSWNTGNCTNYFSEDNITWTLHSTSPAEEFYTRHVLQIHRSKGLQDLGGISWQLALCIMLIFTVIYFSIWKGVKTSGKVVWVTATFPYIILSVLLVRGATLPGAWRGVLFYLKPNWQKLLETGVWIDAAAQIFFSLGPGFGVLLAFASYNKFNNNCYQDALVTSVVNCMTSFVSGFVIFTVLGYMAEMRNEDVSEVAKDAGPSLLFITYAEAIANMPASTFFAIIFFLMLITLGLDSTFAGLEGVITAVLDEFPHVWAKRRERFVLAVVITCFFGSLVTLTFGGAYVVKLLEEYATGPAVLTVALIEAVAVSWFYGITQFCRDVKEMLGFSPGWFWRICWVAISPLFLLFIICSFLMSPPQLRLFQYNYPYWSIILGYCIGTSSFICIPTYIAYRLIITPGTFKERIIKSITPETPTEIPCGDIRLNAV
Monoamine transporters; Norepinephrine & dopamine (Homo sapiens), sequence (P23975 whole entry, looked up): as the sequence (P23975 whole entry, looked up) above
Monoamine transporters; Norepinephrine & dopamine (Homo sapiens), sequence (Q01959 whole entry, looked up): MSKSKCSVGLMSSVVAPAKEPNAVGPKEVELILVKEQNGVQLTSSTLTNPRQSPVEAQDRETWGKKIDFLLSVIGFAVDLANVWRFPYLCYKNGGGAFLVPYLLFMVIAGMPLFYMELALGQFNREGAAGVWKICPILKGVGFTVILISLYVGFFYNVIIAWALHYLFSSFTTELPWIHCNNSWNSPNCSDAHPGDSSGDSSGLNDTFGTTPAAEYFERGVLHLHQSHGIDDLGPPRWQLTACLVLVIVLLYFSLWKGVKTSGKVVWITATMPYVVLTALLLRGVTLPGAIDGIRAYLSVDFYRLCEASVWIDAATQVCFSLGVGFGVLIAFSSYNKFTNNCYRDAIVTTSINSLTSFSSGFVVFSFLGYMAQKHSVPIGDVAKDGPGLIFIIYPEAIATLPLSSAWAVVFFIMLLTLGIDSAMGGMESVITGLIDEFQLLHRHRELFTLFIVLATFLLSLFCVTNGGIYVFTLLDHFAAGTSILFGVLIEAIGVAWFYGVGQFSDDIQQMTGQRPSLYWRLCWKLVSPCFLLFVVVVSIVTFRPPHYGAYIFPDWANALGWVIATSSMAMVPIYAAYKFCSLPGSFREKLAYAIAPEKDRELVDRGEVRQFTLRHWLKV
Sodium-dependent noradrenaline transporter, sequence (P23975 whole entry): as the sequence (P23975 whole entry, looked up) above
Sodium-dependent dopamine transporter, sequence (Q01959 whole entry): as the sequence (Q01959 whole entry, looked up) above
Sodium-dependent serotonin transporter, sequence (P31645 whole entry): as the sequence (P31645 whole entry, looked up) above
Monoamine transporters; serotonin & dopamine (Homo sapiens), sequence (P31645 whole entry, looked up): as above
Monoamine transporters; serotonin & dopamine (Homo sapiens), sequence (Q01959 whole entry, looked up): as the sequence (Q01959 whole entry, looked up) above

Consider `CN1C2C=C(c3ccc4c(c3)Cc3ccccc3-4)CC1CC2` (centres undefined), for which the pIC50 in assay [1] is 7.84; in assay [2] it was 6.12; in assay [5], 5.47. For the same compound, the Ratio IC50 in assay [3] came out at 0.23; in assay [4], 52.2; in assay [6] it was 0.0043.
Regarding `CN1C2C=C(c3cccc(-c4ccccc4)c3)CC1CC2` (centres undefined), the pIC50 in assay [1] is 6.17; in assay [2], 5.14; in assay [5], 4.64. For the same compound, the Ratio IC50 turned out to be 0.314 in assay [3], 10.8 in assay [4] and 0.029 in assay [6].
`CN1C2CCC1CC(O)(C1c3ccccc3-c3ccccc31)C2` (centres undefined): the pIC50 in assay [1] is 4.45; in assay [2], 6.27; in assay [5], 3.80. Moreover, the Ratio IC50 was 0.0034 in assay [3], 0.015 in assay [4] and 0.22 in assay [6].
Turning to `CN1C2C=C(c3ccccc3-c3ccccc3)CC1CC2` (centres undefined), the pIC50 in assay [1] is 5.77; in assay [5], 5.19. In addition, the Ratio IC50 in assay [3] was found to be 1.44; in assay [4], 5.4; in assay [6], 0.27.
As to `CN1C2C=C(c3c[nH]c4ccccc34)CC1CC2` (centres undefined), the results for the pIC50 in assay [1], in assay [2] and in assay [5] were 7.14, 6.22 and 5.40, respectively. Further, the Ratio IC50 was 0.15 in assay [3], 8.3 in assay [4] and 0.018 in assay [6].
`C[N+]1(CCl)C2C=C(c3ccccc3-c3ccccc3)CC1CC2` (centres undefined): the pIC50 in assay [1] was 4.79; in assay [2] it was 4.17; in assay [5], 5.69. Besides, the Ratio IC50 in assay [3] was 33.2; in assay [4] it was 4.2; in assay [6], 8.
`CN1C2C=C(C3c4ccccc4-c4ccccc43)CC1CC2` (centres undefined): the pIC50 in assay [1] is 6.16; in assay [2], 5.03; in assay [5], 4.08. Further, the Ratio IC50 in assay [3] came to 0.113; in assay [4], 13.6; in assay [6] it was 0.0083.
Regarding `CN1C2CCC1CC(O)(c1ccccc1-c1ccccc1)C2` (centres undefined), the pIC50 in assay [1] was 5.60; in assay [2], 5.40; in assay [5] it was 4.18. The Ratio IC50 turned out to be 0.06 in assay [3], 1.58 in assay [4] and 0.038 in assay [6].
For `CN1C2CCC1CC(O)(C1c3ccccc3-c3ccc(Br)cc31)C2` (centres undefined), the pIC50 in assay [1] is 5.59; in assay [2], 4.77; in assay [5], 4.20. Further, the Ratio IC50 is 0.27 in assay [3], 6.5 in assay [4] and 0.041 in assay [6].
For the compound `CN1C2CCC1CC(O)(c1cccc(-c3ccccc3)c1)C2` (centres undefined), the pIC50 in assay [1] is 5.42; in assay [2], 4.66; in assay [5], 4.38. The Ratio IC50 in assay [3] came out at 0.53; in assay [4] it was 5.81; in assay [6], 0.091.
